# Experimental data taken from ChEMBL document CHEMBL2424622, “Development of amino-pyrimidine inhibitors of c-Jun N-terminal kinase (JNK): kinase profiling guided optimization of a 1,2,3-benzotriazole lead” (Bioorg Med Chem Lett, 2013).
# Columns and labels:
# [1] = biological target: Hepatocyte growth factor receptor (Homo sapiens) (UniProt P08581); experiment: Competitive binding affinity to MET (unknown origin) at 10 uM in presence of ATP relative to control
# [2] = biological target: Serine/threonine-protein kinase PAK 2 (Homo sapiens) (UniProt Q13177); experiment: Competitive binding affinity to PAK2 (unknown origin) at 10 uM in presence of ATP relative to control
# In short: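 In vitro ATP-site competition binding assay across a diverse panel of 128 kinases, with compound tested at a single concentration. Kinase selectivity scores (S15) were calculated from the panel profiles.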
# [3] = biological target: T1, cGMP-dependent protein kinase 2 (Homo sapiens) (UniProt Q13237); experiment: Competitive binding affinity to PRKG2 (unknown origin) at 10 uM in presence of ATP relative to control
# T1 sequence (whole entry): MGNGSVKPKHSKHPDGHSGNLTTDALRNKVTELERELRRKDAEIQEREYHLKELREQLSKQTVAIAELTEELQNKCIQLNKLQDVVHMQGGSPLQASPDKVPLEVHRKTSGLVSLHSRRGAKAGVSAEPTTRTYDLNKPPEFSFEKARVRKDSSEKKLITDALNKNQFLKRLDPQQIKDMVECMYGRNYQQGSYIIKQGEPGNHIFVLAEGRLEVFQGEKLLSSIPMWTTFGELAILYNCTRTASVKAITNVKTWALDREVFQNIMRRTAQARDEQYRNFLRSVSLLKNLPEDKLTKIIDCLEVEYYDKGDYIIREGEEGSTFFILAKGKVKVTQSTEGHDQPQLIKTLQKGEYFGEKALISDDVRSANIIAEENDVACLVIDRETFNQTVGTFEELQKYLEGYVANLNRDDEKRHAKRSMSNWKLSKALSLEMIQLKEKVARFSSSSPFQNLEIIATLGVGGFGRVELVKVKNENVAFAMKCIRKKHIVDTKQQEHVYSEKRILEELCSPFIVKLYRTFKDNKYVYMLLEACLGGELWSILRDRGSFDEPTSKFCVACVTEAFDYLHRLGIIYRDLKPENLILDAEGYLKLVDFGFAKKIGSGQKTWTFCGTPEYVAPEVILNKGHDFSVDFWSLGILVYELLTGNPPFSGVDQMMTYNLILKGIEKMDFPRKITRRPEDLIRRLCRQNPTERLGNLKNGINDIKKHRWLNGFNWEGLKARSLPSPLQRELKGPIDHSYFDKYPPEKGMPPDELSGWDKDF
# [4] = test system: Tyrosine-protein kinase ABL1 (Homo sapiens), P00519 [H396P]; experiment: Competitive binding affinity to ABL1 H396P mutant (unknown origin) at 10 uM in presence of ATP relative to control
# [5] = biological target: Protein kinase C delta type (Homo sapiens) (UniProt Q05655); experiment: Competitive binding affinity to PRKCD (unknown origin) at 10 uM in presence of ATP relative to control
# [6] = biological target: Serine/threonine-protein kinase MRCK beta (Homo sapiens) (UniProt Q9Y5S2); experiment: Competitive binding affinity to MRCKB (unknown origin) at 10 uM in presence of ATP relative to control
# [7] = biological target: T2, Serine/threonine-protein kinase BRSK1 (Homo sapiens) (UniProt Q8TDC3); experiment: Competitive binding affinity to BRSK1 (unknown origin) at 10 uM in presence of ATP relative to control
# T2 sequence (whole entry): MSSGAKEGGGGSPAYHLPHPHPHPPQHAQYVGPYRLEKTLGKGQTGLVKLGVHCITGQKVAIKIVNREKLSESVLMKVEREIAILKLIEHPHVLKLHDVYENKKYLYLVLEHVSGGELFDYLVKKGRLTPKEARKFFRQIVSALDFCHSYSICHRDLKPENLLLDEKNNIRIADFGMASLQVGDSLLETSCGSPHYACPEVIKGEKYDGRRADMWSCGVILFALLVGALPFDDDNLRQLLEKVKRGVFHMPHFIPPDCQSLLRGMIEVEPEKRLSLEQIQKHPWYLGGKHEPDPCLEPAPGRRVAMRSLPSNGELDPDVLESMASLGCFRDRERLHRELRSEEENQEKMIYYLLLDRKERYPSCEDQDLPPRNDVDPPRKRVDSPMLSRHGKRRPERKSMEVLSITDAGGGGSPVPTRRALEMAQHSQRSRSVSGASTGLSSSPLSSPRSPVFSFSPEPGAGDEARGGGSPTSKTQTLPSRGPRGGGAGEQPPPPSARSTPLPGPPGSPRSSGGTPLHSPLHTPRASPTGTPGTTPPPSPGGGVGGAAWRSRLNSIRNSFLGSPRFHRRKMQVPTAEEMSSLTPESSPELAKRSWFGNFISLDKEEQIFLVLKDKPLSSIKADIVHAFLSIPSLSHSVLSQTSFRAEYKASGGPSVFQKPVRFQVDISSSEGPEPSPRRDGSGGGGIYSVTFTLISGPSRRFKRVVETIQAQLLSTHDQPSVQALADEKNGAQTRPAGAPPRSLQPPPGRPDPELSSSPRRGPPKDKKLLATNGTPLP
# [8] = biological target: T3, Serine/threonine-protein kinase D1 (Homo sapiens) (UniProt Q15139); experiment: Competitive binding affinity to PRKD1 (unknown origin) at 10 uM in presence of ATP relative to control
# T3 sequence (whole entry): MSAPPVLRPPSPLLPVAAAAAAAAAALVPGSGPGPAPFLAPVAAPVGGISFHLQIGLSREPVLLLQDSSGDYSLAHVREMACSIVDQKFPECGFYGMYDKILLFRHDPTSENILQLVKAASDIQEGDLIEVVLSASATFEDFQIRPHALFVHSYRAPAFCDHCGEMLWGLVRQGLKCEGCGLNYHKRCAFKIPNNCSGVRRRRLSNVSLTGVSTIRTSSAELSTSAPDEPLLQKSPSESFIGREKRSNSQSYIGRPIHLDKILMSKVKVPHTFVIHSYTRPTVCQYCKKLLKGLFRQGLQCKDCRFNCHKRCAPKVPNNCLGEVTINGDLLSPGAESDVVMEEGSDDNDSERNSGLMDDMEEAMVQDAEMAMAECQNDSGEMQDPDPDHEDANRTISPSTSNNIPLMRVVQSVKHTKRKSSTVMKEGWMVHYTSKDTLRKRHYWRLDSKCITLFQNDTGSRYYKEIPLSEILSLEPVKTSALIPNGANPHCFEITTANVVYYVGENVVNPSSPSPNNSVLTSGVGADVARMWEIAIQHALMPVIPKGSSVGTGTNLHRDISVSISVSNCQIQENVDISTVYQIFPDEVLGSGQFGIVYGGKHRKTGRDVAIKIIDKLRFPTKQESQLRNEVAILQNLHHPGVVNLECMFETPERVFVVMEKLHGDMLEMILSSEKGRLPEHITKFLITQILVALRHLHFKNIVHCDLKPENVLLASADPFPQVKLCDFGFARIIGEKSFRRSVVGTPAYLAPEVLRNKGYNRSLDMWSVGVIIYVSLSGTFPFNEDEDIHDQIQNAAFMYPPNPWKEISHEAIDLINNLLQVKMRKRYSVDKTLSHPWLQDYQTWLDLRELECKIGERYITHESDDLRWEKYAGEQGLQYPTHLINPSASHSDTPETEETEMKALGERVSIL
# Sequence of Protein kinase C delta type (Homo sapiens) (Q05655 whole entry, looked up): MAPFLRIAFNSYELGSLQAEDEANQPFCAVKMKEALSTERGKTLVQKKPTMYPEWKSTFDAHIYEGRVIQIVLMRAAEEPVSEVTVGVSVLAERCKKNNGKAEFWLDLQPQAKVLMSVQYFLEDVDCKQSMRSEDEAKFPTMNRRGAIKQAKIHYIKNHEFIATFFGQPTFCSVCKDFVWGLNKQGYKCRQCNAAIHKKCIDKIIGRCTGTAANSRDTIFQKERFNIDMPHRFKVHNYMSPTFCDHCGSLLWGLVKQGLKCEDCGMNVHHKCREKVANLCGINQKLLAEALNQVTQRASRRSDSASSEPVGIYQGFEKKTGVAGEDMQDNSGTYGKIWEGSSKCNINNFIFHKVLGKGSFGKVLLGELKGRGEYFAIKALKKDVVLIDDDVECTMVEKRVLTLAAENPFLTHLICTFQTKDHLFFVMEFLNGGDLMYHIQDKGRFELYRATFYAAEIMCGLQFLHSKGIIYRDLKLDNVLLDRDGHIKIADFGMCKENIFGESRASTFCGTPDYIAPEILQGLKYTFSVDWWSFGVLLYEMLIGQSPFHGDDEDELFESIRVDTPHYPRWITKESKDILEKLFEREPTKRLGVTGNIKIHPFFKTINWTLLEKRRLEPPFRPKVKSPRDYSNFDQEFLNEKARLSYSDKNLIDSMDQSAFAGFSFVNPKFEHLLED
# Sequence of Hepatocyte growth factor receptor (Homo sapiens) (P08581 whole entry): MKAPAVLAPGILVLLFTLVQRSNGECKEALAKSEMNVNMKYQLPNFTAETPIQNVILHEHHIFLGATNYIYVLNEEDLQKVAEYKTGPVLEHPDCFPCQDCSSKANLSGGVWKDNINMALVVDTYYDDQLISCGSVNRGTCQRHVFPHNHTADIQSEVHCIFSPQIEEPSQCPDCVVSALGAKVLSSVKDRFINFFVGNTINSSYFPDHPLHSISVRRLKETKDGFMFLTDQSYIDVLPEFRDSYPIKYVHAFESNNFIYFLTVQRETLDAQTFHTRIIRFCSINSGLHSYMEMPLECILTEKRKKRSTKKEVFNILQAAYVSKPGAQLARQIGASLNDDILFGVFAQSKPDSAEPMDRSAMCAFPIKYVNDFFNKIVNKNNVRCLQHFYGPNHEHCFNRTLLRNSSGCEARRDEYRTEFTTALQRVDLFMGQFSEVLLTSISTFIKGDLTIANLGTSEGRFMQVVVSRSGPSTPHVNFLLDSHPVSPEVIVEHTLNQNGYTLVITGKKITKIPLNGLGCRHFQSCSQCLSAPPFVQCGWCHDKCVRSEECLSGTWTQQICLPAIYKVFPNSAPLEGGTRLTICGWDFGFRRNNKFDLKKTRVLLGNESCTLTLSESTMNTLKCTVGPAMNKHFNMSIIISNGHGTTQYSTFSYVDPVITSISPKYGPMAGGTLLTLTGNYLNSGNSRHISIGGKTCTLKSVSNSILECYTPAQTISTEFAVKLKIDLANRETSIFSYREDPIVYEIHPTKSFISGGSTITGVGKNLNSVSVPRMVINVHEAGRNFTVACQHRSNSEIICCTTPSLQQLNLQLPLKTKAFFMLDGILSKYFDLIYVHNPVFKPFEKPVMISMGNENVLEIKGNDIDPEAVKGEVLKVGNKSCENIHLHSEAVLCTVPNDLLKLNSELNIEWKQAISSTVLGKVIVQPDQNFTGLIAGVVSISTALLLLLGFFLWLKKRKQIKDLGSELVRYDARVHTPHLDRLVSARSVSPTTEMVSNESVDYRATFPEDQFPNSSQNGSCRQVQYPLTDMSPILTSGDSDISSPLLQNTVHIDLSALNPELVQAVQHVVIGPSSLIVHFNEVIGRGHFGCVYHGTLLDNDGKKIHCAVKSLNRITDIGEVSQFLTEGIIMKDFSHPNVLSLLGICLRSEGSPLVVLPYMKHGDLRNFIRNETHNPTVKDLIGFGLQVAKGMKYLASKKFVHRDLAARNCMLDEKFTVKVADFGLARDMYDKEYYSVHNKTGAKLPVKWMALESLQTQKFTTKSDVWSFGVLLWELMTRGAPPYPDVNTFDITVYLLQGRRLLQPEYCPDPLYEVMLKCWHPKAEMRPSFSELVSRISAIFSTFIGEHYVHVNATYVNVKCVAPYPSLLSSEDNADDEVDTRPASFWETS
# Sequence of Serine/threonine-protein kinase PAK 2 (Homo sapiens) (Q13177 whole entry): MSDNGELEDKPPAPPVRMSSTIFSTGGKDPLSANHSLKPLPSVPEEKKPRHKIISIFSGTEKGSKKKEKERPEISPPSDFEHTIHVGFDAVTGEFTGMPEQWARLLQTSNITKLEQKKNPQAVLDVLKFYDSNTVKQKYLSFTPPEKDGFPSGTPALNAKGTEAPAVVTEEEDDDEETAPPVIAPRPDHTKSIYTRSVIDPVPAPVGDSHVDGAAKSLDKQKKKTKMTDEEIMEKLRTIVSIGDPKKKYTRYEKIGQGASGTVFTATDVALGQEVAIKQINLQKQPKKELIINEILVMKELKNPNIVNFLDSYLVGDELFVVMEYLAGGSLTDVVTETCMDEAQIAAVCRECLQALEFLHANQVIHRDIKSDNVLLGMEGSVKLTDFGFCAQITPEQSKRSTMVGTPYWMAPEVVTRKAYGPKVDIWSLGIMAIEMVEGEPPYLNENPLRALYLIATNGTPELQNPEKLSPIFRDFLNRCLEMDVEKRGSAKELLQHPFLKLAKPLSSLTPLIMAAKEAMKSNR
# Sequence of Serine/threonine-protein kinase MRCK beta (Homo sapiens) (Q9Y5S2 whole entry): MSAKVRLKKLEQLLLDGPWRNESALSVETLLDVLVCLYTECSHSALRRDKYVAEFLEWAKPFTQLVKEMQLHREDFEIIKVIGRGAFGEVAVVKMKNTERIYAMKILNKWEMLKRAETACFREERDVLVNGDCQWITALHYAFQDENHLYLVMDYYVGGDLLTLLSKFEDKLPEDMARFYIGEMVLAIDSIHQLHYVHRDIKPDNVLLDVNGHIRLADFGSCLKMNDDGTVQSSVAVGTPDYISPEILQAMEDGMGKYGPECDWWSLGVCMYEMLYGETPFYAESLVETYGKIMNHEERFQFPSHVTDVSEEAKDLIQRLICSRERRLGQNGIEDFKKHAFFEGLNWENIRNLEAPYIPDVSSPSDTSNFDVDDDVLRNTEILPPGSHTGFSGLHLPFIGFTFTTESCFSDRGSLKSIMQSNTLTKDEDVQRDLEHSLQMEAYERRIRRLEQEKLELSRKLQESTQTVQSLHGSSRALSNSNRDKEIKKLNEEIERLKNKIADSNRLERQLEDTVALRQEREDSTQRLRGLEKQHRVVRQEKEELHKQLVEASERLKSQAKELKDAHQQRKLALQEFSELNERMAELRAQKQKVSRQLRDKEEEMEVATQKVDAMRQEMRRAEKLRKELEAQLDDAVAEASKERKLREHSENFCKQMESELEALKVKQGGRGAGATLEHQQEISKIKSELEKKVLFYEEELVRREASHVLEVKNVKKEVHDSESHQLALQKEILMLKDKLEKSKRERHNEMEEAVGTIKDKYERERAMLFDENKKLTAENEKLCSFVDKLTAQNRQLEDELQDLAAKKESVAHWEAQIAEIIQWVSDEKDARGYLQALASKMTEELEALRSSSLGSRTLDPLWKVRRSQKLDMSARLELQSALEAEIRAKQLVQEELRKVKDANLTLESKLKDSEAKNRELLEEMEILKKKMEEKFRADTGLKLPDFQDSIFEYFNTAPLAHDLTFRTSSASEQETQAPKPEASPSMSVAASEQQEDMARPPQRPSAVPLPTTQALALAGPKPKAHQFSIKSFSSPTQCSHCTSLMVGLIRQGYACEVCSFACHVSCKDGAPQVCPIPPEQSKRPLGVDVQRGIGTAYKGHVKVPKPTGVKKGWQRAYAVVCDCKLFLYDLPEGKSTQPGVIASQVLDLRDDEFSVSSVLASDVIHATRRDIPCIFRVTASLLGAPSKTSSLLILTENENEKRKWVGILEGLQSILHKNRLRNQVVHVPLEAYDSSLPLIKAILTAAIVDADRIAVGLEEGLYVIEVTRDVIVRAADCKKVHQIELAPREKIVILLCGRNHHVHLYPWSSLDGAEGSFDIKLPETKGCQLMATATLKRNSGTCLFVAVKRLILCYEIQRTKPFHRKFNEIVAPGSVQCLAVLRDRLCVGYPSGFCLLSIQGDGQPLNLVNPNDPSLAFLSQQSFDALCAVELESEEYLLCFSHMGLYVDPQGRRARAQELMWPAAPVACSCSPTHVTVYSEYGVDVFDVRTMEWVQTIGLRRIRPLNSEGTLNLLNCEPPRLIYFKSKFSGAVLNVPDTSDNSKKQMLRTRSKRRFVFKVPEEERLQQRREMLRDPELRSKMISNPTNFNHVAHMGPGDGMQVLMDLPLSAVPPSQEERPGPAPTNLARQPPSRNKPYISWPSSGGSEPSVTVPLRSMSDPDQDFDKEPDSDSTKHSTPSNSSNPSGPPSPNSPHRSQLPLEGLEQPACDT
inhibition [1] [%],inhibition [2] [%],inhibition [3] [%],inhibition [4] [%],inhibition [5] [%],inhibition [6] [%],inhibition [7] [%],inhibition [8] [%],SMILES
98,82,< 50,< 50,,,,,O[C@H]1CC[C@H](Nc2nccc(-c3n[nH]c4ccccc34)n2)CC1
93,< 50,< 50,< 50,< 50,< 50,< 50,95,O[C@H]1CC[C@H](Nc2nccc(-n3ccc4ccccc43)n2)CC1
97,< 50,< 50,< 50,< 50,< 50,< 50,98,O[C@H]1CC[C@H](Nc2nccc(-n3nnc4ccccc43)n2)CC1
96,< 50,< 50,< 50,< 50,< 50,< 50,96,O[C@H]1CC[C@H](Nc2nccc(-n3ncc4ccccc43)n2)CC1
